Measurements published in ChEMBL document CHEMBL4477201, “Imidazopyridine and Pyrazolopiperidine Derivatives as Novel Inhibitors of Serine Palmitoyl Transferase” (J Med Chem, 2016).
The source made the active and inactive calls. No cut-off for these calls is given here.

What was measured:
[1] = target: T1, Serine palmitoyltransferase 1 (Homo sapiens, UniProt O15269); assay: Inhibition of human SPT1 expressed in microsomes of HEK293 cells incubated for 1hr by LC/MS analysis
T1 sequence (O15269 whole entry): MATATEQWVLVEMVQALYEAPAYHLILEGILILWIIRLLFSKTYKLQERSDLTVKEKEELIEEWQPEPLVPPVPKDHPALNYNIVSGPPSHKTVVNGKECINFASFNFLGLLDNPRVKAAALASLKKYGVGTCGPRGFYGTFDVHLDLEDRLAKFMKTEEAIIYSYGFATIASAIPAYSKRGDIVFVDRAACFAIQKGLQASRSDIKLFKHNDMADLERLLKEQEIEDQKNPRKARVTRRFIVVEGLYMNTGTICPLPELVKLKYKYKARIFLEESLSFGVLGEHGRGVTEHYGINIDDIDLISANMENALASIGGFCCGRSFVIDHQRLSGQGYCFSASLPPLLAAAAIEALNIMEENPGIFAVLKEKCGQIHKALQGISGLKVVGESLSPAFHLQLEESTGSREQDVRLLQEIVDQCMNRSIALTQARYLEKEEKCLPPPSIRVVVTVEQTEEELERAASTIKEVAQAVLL
Outline: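 SPT source was a microsomal fraction from HEK293 cells, with serine and palmitoyl coenzyme A as substrates. Formation of 3-ketodeoxysphinganine quantified by LC/MS. Inhibition determined at 10 concentrations per compound to give IC50.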

[2] = target: T2, Serine palmitoyltransferase 1 (Homo sapiens) (UniProt O15269); assay: (§1) Inhibition of SPT1 in human MCF7 cells assessed as suppression of 14C-serine incorporation into ceramide incubated for 2 hrs in presence of 4-HPR; format: cell-based
T2 sequence (whole entry): T1 sequence (O15269 whole entry)
Outline: (§2)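 Human MCF-7 cells incubated 2 h with a range of compound concentrations or DMSO control media. Medium contained 14C-serine plus 25 uM 4-HPR to activate SPT. 14C-serine-labeled ceramide products quantified to give EC50.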

[3] = target: T1, Serine palmitoyltransferase 1; assay: as §1; format: cell-based; outline: as §2
[4] = Fraction unbound in rat; format: ADME
Rattus norvegicus [5] = assay: Increase in HDL level in cholic acid/cholesterol-fed Sprague-Dawley rat model of dyslipidemia administered bid through oral gavage measured after 1 week by FPLC analysis relative to vehicle-treated control; format: functional, organism-based
Outline: (§3)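 Sprague Dawley rats fed a cholic acid/cholesterol diet for 14 days, then dosed orally BID for 7 days at five dose levels, n=6. Serum ceramides and VLDL and HDL cholesterol compared with vehicle (dose 0). Mean ± SEM; Dunnett's test, p<0.05.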

[6] = Dissociation constant, pKa of the compound; format: physicochemical
[7] = Lipophilicity, log P of compound; format: physicochemical; settings: octanol/water
[8] = Drug uptake in diet-induced obese C57Bl/6 mouse liver at 1 mg/kg, po qd for 4 weeks measured 6 hrs post last dose; format: ADME, organism-based; settings: read-out: Drug uptake
Outline: (§4)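 Male DIO mice dosed orally for 4 weeks. Sacrificed 6 h after the last dose. Compound measured in serum (ng/mL) and liver (ng/g), and the liver:serum ratio calculated.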

[9] = AUC (0 to 24 hrs) in Sprague-Dawley rat at 1 mg/kg, iv; format: ADME, organism-based; design: time < 24 hr, dose 1 mg/kg, route intravenous; settings: in vivo
Outline: (§5)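 Single dose to fasted male Sprague Dawley rats, IV at 1 mg/kg or oral at 3 mg/kg. Plasma levels followed to derive AUC0-24hr, Cmax, half-life, Vdss and oral bioavailability.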

[10] = Cmax in Sprague-Dawley rat at 1 mg/kg, iv; format: ADME, organism-based; design: dose 1 mg/kg, route intravenous; settings: in vivo; outline: as §5
[11] = Half life in Sprague-Dawley rat at 1 mg/kg, iv; format: ADME, organism-based; settings: in vivo; outline: as §5
[12] = Volume of distribution at steady state in Sprague-Dawley rat at 1 mg/kg, iv; format: ADME, organism-based; settings: in vivo, read-out: Vdss; outline: as §5
[13] = AUC (0 to 24 hrs) in Sprague-Dawley rat at 3 mg/kg,po; format: ADME, organism-based; design: time < 24 hr, dose 3 mg/kg, route oral; settings: in vivo; outline: as §5
[14] = Cmax in Sprague-Dawley rat at 3 mg/kg,po; format: ADME, organism-based; design: dose 3 mg/kg, route oral; settings: in vivo; outline: as §5
[15] = Half life in Sprague-Dawley rat at 3 mg/kg,po; format: ADME, organism-based; settings: in vivo; outline: as §5
[16] = Volume of distribution at steady state in Sprague-Dawley rat at 3 mg/kg,po; format: ADME, organism-based; settings: in vivo
Outline: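 Male Sprague Dawley rats, fasted, single oral dose of 3 mg/kg. A parallel arm received 1 mg/kg IV. Plasma was sampled for pharmacokinetics over 0-24 hr. Steady-state volume of distribution is reported […], in mL/kg.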

[17] = Oral bioavailability in Sprague-Dawley rat at 3 mg/kg; format: ADME, organism-based; settings: in vivo; outline: as §5
Mus musculus [18] = assay: Reduction in total plasma ceramide level in C57BL6 mouse administered through gavage after 6 hrs by mass spectrometry relative to vehicle-treated control; format: functional
Outline: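 Normal C57bl6 mice given a single oral dose at six dose levels, n=3 per group. Plasma collected 6 h post dose. C16:0, C20:0, C22:0, C24:0 and C24:1 ceramides measured by mass spectrometry and summed; total reduction calculated versus vehicle. ED50 derived from the dose-response; mean ± SEM.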

Rattus norvegicus [19] = assay: Reduction in vLDL level in cholic acid/cholesterol-fed Sprague-Dawley rat model of dyslipidemia at 60 mg/kg administered bid through oral gavage measured after 1 week by FPLC analysis relative to vehicle-treated control; format: functional, organism-based; outline: as §3
Rattus norvegicus [20] = assay: Reduction in total plasma ceramide level in cholic acid/cholesterol-fed Sprague-Dawley rat model of dyslipidemia at 30 to 60 mg/kg administered bid through oral gavage measured after 1 week by FPLC analysis relative to vehicle-treated control; format: functional, organism-based; outline: as §3
Mus musculus [21] = assay: Reduction in total plasma ceramide level in diet-induced obese C57BL6 mouse administered daily through oral gavage for 28 days measured 2 hrs post last dose relative to lean control; format: functional, organism-based
Outline: (§6)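 DIO mice dosed orally for 28 days, with myriocin as positive control and lean mice as reference. Total and C18:0 plasma ceramides measured 2 h after the final dose.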

Mus musculus [22] = assay: Reduction in plasma C18:0 ceramide level in diet-induced obese C57BL6 mouse at 1 to 60 mg/kg administered daily through oral gavage for 28 days measured 2 hrs post last dose relative to lean control; format: functional, organism-based; outline: as §6
[23] = Toxicity in rat assessed as induction of gastric enteropathy during 14 days toxicology study; settings: in vivo, 336 h
Mus musculus [24] = assay: Reduction in serum insulin AUC in diet-induced obese C57BL6 mouse at 1 to 60 mg/kg, po qd for 4 weeks by oral glucose tolerance test relative to lean control; format: functional, organism-based
Outline: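 After 4 weeks of oral dosing, DIO mice underwent an oral glucose tolerance test. Insulin and glucose AUC compared with lean mice; trend assessed by ANOVA trend analysis.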

[25] = Toxicity in diet-induced obese C57Bl/6 mouse assessed as change in food intake at 1 to 60 mg/kg, po qd for 4 weeks; format: organism-based; settings: in vivo, 672 h
Outline: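 Food intake monitored in DIO mice during 4 weeks of daily oral dosing.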

[26] = Drug uptake in diet-induced obese C57Bl/6 mouse serum at 1 mg/kg, po qd for 4 weeks measured 6 hrs post last dose; format: ADME, organism-based; settings: read-out: Drug uptake; outline: as §4
[27] = Drug uptake in diet-induced obese C57Bl/6 mouse serum at 3 mg/kg, po qd for 4 weeks measured 6 hrs post last dose; format: ADME, organism-based; settings: read-out: Drug uptake; outline: as §4
[28] = Drug uptake in diet-induced obese C57Bl/6 mouse serum at 10 mg/kg, po qd for 4 weeks measured 6 hrs post last dose; format: ADME, organism-based; settings: read-out: Drug uptake; outline: as §4
[29] = Drug uptake in diet-induced obese C57Bl/6 mouse serum at 30 mg/kg, po qd for 4 weeks measured 6 hrs post last dose; format: ADME, organism-based; settings: read-out: Drug uptake; outline: as §4
[30] = Drug uptake in diet-induced obese C57Bl/6 mouse serum at 60 mg/kg, po qd for 4 weeks measured 6 hrs post last dose; format: ADME, organism-based; settings: read-out: Drug uptake; outline: as §4
[31] = Drug uptake in diet-induced obese C57Bl/6 mouse liver at 3 mg/kg, po qd for 4 weeks measured 6 hrs post last dose; format: ADME, organism-based; settings: read-out: Drug uptake; outline: as §4
[32] = Drug uptake in diet-induced obese C57Bl/6 mouse liver at 10 mg/kg, po qd for 4 weeks measured 6 hrs post last dose; format: ADME, organism-based; settings: read-out: Drug uptake; outline: as §4
[33] = Drug uptake in diet-induced obese C57Bl/6 mouse liver at 30 mg/kg, po qd for 4 weeks measured 6 hrs post last dose; format: ADME, organism-based; settings: read-out: Drug uptake; outline: as §4
[34] = Drug uptake in diet-induced obese C57Bl/6 mouse liver at 60 mg/kg, po qd for 4 weeks measured 6 hrs post last dose; format: ADME, organism-based; settings: read-out: Drug uptake; outline: as §4
[35] = Ratio of drug uptake in diet-induced obese C57Bl/6 mouse liver to serum at 1 mg/kg, po qd for 4 weeks measured 6 hrs post last dose; format: ADME, organism-based; outline: as §4
[36] = Ratio of drug uptake in diet-induced obese C57Bl/6 mouse liver to serum at 3 mg/kg, po qd for 4 weeks measured 6 hrs post last dose; format: ADME, organism-based; outline: as §4
[37] = Ratio of drug uptake in diet-induced obese C57Bl/6 mouse liver to serum at 10 mg/kg, po qd for 4 weeks measured 6 hrs post last dose; format: ADME, organism-based; outline: as §4
[38] = Ratio of drug uptake in diet-induced obese C57Bl/6 mouse liver to serum at 30 mg/kg, po qd for 4 weeks measured 6 hrs post last dose; format: ADME, organism-based; outline: as §4
[39] = Ratio of drug uptake in diet-induced obese C57Bl/6 mouse liver to serum at 60 mg/kg, po qd for 4 weeks measured 6 hrs post last dose; format: ADME, organism-based; outline: as §4
Mus musculus [40] = assay: Reduction in total liver ceramide level in diet-induced obese C57BL6 mouse at 1 to 60 mg/kg administered daily through oral gavage for 28 days measured 6 hrs post last dose relative to lean control; format: functional, organism-based
Outline: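 Liver total ceramide levels measured in DIO mice after 4 weeks of oral dosing.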

Mus musculus [41] = assay: Reduction in plasma C18:0 ceramide level in diet-induced obese C57BL6 mouse at 0.5 mg/kg administered daily through oral gavage for 28 days measured 2 hrs post last dose relative to lean control; format: functional, organism-based
Outline: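 DIO mice received daily oral doses for 4 weeks as part of a dose-response study. Plasma was sampled 2 h after the final dose. Total and C18:0 plasma ceramides were measured and compared with those of lean control mice. At the end of dosing, the same cohort underwent an oral glucose tolerance test.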

Compound: CCCCCCC(=O)c1cc(-c2ccc(CC(=O)O)cc2)c2nccn2c1
- IC50 [1]: 5.19 nM
- inhibition [2]: Dose-dependent effect
- EC50 [3]: 977 nM
- fraction unbound [4]: < 0.02
- Activity (Rattus norvegicus [5]): Dose-dependent effect
- pKa [6]: 4.73
- logP [7]: 3.97
- concentration at 6 h [8]: 463 ng/g
- AUC(0-t) at 24 h [9]: 1270 ng·h/mL
- Cmax [10]: 2540 ng/mL
- half-life [11]: 2.13 h
- Vd [12]: 0.574 L/kg
- AUC(0-t) at 24 h [13]: 2920 ng·h/mL
- Cmax [14]: 1500 ng/mL
- half-life [15]: 1.48 h
- Vdss [16]: 1.84 L/kg
- bioavailability [17]: 75%
- Activity (Mus musculus [18]): Dose-dependent effect
- ED50 (Mus musculus [18]; C57BL6, po): 1.04 mg/kg
- Activity (Rattus norvegicus [19]): Active
- Activity (Rattus norvegicus [20]): Active
- Activity (Mus musculus [21]): Dose-dependent effect
- Activity (Mus musculus [22]): Active
- Activity [23]: Toxic
- Activity (Mus musculus [24]): Active
- Activity [25]: Non-Toxic
- concentration at 6 h [26]: 88 ng/mL
- concentration at 6 h [27]: 264 ng/mL
- concentration at 6 h [28]: 341 ng/mL
- concentration at 6 h [29]: 677 ng/mL
- concentration at 6 h [30]: 3350 ng/mL
- concentration at 6 h [31]: 789 ng/g
- concentration at 6 h [32]: 2850 ng/g
- concentration at 6 h [33]: 6580 ng/g
- concentration at 6 h [34]: 181000 ng/g
- Kp at 6 h [35]: 5
- Kp at 6 h [36]: 3
- Kp at 6 h [37]: 8
- Kp at 6 h [38]: 10
- Kp at 6 h [39]: 54
- Activity (Mus musculus [40]): Active

Compound: CCCCCCC(=O)CCCCCC/C=C/C[C@@H](O)[C@H](O)[C@@](N)(CO)C(=O)O [MYRIOCIN]
- EC50 [3]: 49.5 nM
- Activity (Mus musculus [41]): Active
